The record followed here is ChEMBL document CHEMBL4402564, “Synthetic Lethality in Pancreatic Cancer: Discovery of a New RAD51-BRCA2 Small Molecule Disruptor That Inhibits Homologous Recombination and Synergizes with Olaparib” (J Med Chem, 2020).

Structures are written as SMILES. The source made the active and inactive calls. The calls are words filed in the database; no cut-off is given here.

Experiment [1] addresses T1, DNA repair protein RAD51 homolog 1 (Homo sapiens, UniProt Q06609).
T1 sequence (Q06609 whole entry): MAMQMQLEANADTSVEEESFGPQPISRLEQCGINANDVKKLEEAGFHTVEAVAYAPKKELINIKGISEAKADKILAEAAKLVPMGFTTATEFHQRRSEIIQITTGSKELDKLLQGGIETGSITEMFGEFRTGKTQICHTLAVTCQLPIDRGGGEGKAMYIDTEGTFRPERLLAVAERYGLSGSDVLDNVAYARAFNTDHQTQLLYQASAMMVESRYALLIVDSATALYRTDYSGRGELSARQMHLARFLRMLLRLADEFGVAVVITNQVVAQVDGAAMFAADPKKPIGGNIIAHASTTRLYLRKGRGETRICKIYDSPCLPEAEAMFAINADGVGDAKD
The experiment can be described thus: Inhibition of biotinylated BRC4 peptide binding to His-tagged human RAD51 expressed in Escherichia coli Rosetta(DE3) pLysS cells assessed as BRC4-RAD51 protein -protein interaction by competitive ELISA. Summed up: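 Biotinylated BRC4 peptide coated onto wells, washed with PBS/0.05% Tween-20, blocked with 1% BSA/PBST, then hybridized overnight with human RAD51. Compounds tested at 0.01–100 μM in triplicate with 1% DMSO constant. Bound RAD51 detected with anti-RAD51 and HRP secondary antibody, TMB colorimetric signal quenched with 1 M HCl. EC50 ± SD reported.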

Another experiment has as its system CAPAN-1. In words: Induction of DNA damage in BRCA2 defective human Capan1 cells assessed as increase in gamma-H2AX labelling […] hrs by immunofluorescence microscopic analysis. Type of experiment: functional, cell-based. Summed up: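 Cells exposed 48 h to 20 μM disruptor alone or with 10 μM olaparib, in medium with 0.6% DMSO. Nuclear γ-H2AX foci visualized by immunofluorescence and percentage of labeled nuclei scored. BxPC-3 (functional BRCA2) and Capan-1 (BRCA2-defective) cultures in RPMI 1640 with 10% FBS.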

Experiment [2] has as its system BXPC-3. In words: Antiproliferative activity against human BxPC3 cells after 72 hrs in presence of olaparib by CellTiter-Glo luminescent cell viability assay. Type of experiment: functional, cell-based. The gist of the method:
(§1)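 BxPC-3 cells grown in RPMI 1640 with 10% FBS, penicillin/streptomycin and 2 mM glutamine. Disruptor given alone or with 10 μM olaparib in medium containing 0.6% DMSO, with the same DMSO in controls. Viability read at 72 h, measured alongside cell death.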

Experiment [3] has as its target T2, DNA repair protein RAD51 homolog 1 (Homo sapiens) (UniProt Q06609).
T2 sequence (whole entry): T1 sequence (Q06609 whole entry)
The experiment can be described thus: Inhibition of RAD51 interaction in human BxPC3 cells assessed as inhibition of homologous recombination incubated for 5 hrs by RT-PCR analysis. It is filed as cell-based. Summed up:
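Commercial two-plasmid recombination assay in BxPC-3 cells, with compound applied at different doses for 5 h simultaneously with plasmid transfection. Tested up to 40 μM, limited by solubility. Dose giving 50% HR inhibition estimated by polynomial regression.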

Experiment [4] has as its system BXPC-3. The experiment can be described thus: Antiproliferative activity against human BxPC3 cells at 20 uM after 72 hrs in presence of olaparib by CellTiter-Glo luminescent cell viability assay. It is filed as functional, cell-based. The gist of the method: as §1
Background: Cellular ATP, detected with luciferase, serves as a proxy for viable cell number.

The test system of experiment [5] is BXPC-3. In words: Antiproliferative activity against human BxPC3 cells at 5 uM after 72 hrs in presence of olaparib by CellTiter-Glo luminescent cell viability assay. Type of experiment: functional, cell-based. Summed up: as §1

Take `O=C(O)CCC(=O)N1N=C(c2c(-c3ccccc3)c3ccccc3[nH]c2=O)CC1c1ccc(Cl)cc1` (racemic): the EC50 entry in experiment [1] is recorded as “Not Active”.

As to `CC(=O)N1N=C(c2c(-c3ccccc3)c3cc(Cl)ccc3[nH]c2=O)CC1c1ccco1` (racemic), the EC50 result in experiment [1] is listed as “Not Active”.

As to `O=C(O)CCC(=O)N1N=C(c2c(-c3ccccc3)c3cc(Cl)ccc3[nH]c2=O)CC1c1ccc2nn(C3CCCCC3)cc2c1` (racemic), the EC50 result in experiment [1] is “Not Active”.

Turning to `NCCC(=O)N1N=C(c2c(-c3ccccc3)c3cc(Cl)ccc3[nH]c2=O)CC1c1ccc(F)cc1` (racemic), in experiment [1], the EC50 entry is “Not Active”.

For `O=C(c1cc(Cc2n[nH]c(=O)c3ccccc23)ccc1F)N1CCN(C(=O)C2CC2)CC1`, in the experiment with CAPAN-1, the outcome was Active.

With `O=C(O)CCC(=O)N1N=C(c2c(-c3ccccc3)c3cc(Cl)ccc3[nH]c2=O)CC1c1ccc(-c2ccc(F)cc2)cc1` (racemic), the outcome with BXPC-3 [2] was inactive.

For `COc1ccc(C2CC(c3c(-c4ccccc4)c4cc(Cl)ccc4[nH]c3=O)=NN2C(=O)CCC(=O)O)cc1F` (racemic), in experiment [1], the EC50 result is reported as “Not Active”.

Turning to `COc1ccc(C2CC(c3c(-c4ccccc4)c4ccccc4[nH]c3=O)=NN2C(=O)CCC(=O)O)cc1` (racemic), the EC50 result in experiment [1] is on record as “Not Active”.

For `O=C(O)CCC(=O)N1N=C(c2c(-c3ccccc3)c3cc(Cl)ccc3[nH]c2=O)CC1c1ccc(-c2ccc(Br)cc2)cc1` (racemic), the result with BXPC-3 [2] was inactive.

In the case of `O=C(O)CCC(=O)N1N=C(c2c(O)nc3ccc(Cl)cc3c2-c2ccccc2)CC1c1ccco1` (racemic), in experiment [1], the EC50 entry is listed as “Not Active”.

In the case of `CCC(=O)N1N=C(c2c(-c3ccccc3)c3cc(Cl)ccc3[nH]c2=O)CC1c1ccc(Cl)cc1` (racemic), in experiment [3], the inhibition entry is “inactive”. Further, the outcome in the experiment on BXPC-3 [2] was inactive.

As for `CCn1ccc2cc(C3CC(c4c(-c5ccccc5)c5cc(Cl)ccc5[nH]c4=O)=NN3C(=O)CCC(=O)O)ccc21` (racemic), the outcome in the experiment on BXPC-3 [2] was inactive.

Take `CC(=O)N1N=C(c2c(-c3ccccc3)c3cc(Cl)ccc3[nH]c2=O)CC1c1ccc(Cl)cc1` (racemic): in the experiment on BXPC-3 [2], the outcome was inactive.

`CC(=O)N1N=C(c2c(-c3ccccc3)c3cc(Cl)ccc3[nH]c2=O)CC1c1ccc2c(ccn2C)c1` (racemic): the inhibition result in experiment [3] is “inactive”.

For `O=C(O)CCC(=O)N1N=C(c2c(-c3ccccc3)c3ccccc3[nH]c2=O)CC1c1ccc(F)cc1` (racemic), the EC50 entry in experiment [1] is listed as “Not Active”.

For the compound `O=C(O)CCC(=O)N1N=C(c2c(-c3ccccc3)c3cc(Cl)ccc3[nH]c2=O)CC1c1ccc(Br)cc1` (racemic), the inhibition entry in experiment [3] is “inactive”. Besides, the result in the experiment with BXPC-3 [2] was inactive.

With `CCn1cc2cc(-c3ccc(C4CC(c5c(-c6ccccc6)c6cc(Cl)ccc6[nH]c5=O)=NN4C(=O)CCC(=O)O)cc3)ccc2n1` (racemic), in the experiment on BXPC-3 [4], the result was Active. In experiment [3], the inhibition result is “inactive”.

With `O=C(O)CCC(=O)N1N=C(c2c(-c3ccccc3)c3ccccc3[nH]c2=O)CC1c1ccc(Br)cc1` (racemic), the EC50 entry in experiment [1] is listed as “Not Active”.

With `CC(=O)N1N=C(c2c(-c3ccccc3)c3cc(Cl)ccc3[nH]c2=O)CC1c1ccc(C(C)(C)C)cc1` (racemic), in experiment [3], the inhibition result was “inactive”.

With `Cn1ccc2cc(C3CC(c4c(-c5ccccc5)c5cc(Cl)ccc5[nH]c4=O)=NN3C(=O)CCC(=O)O)ccc21` (racemic), the inhibition entry in experiment [3] is “inactive”. For the same compound, the outcome in the experiment with BXPC-3 [5] was inactive.

`CCC(=O)N1N=C(c2c(-c3ccccc3)c3cc(Cl)ccc3[nH]c2=O)CC1c1ccc(Br)cc1` (racemic): the inhibition result in experiment [3] was “inactive”. Also, the result with BXPC-3 [2] was inactive.

In the case of `CCCn1ncc2cc(C3CC(c4c(-c5ccccc5)c5cc(Cl)ccc5[nH]c4=O)=NN3C(C)=O)ccc21` (racemic), the inhibition result in experiment [3] was “inactive”. Moreover, the outcome in the experiment on BXPC-3 [2] was inactive.

As to `O=C(O)CCC(=O)N1N=C(c2c(-c3ccccc3)c3ccccc3[nH]c2=O)CC1c1cccc(Br)c1` (racemic), in experiment [1], the EC50 entry is “Not Active”.

As for `CCCn1ncc2cc(C3CC(c4c(-c5ccccc5)c5cc(Cl)ccc5[nH]c4=O)=NN3C(=O)CCC(=O)O)ccc21` (racemic), the EC50 result in experiment [1] is given as “Not Active”.

Take `NC(=O)CCC(=O)N1N=C(c2c(-c3ccccc3)c3cc(Cl)ccc3[nH]c2=O)CC1c1ccc(F)cc1` (racemic): the EC50 entry in experiment [1] is reported as “Not Active”.

`CS(=O)(=O)NCCC(=O)N1N=C(c2c(-c3ccccc3)c3cc(Cl)ccc3[nH]c2=O)CC1c1ccc(F)cc1` (racemic): the EC50 entry in experiment [1] is reported as “Not Active”.

In the case of `CCCn1cc2cc(C3CC(c4c(-c5ccccc5)c5cc(Cl)ccc5[nH]c4=O)=NN3C(=O)CCC(=O)O)ccc2n1` (racemic), the EC50 result in experiment [1] was “Not Active”.

Consider `CC(=O)N1N=C(c2c(-c3ccccc3)c3cc(Cl)ccc3[nH]c2=O)CC1c1ccc(C(F)(F)F)cc1` (racemic), for which the EC50 result in experiment [1] is listed as “Not Active”.

Take `COc1ccc(C2CC(c3c(O)nc4ccc(Cl)cc4c3-c3ccccc3)=NN2C(=O)CCC(=O)O)cc1` (racemic): the EC50 result in experiment [1] is on record as “Not Active”.

Turning to `O=C(O)CCC(=O)N1N=C(c2c(-c3ccccc3)c3cc(Cl)ccc3[nH]c2=O)CC1c1ccc2c(cnn2C2CCCCC2)c1` (racemic), the EC50 entry in experiment [1] was “Not Active”.

For the compound `COC(=O)CCC(=O)N1N=C(c2c(-c3ccccc3)c3cc(Cl)ccc3[nH]c2=O)CC1c1ccc(F)cc1` (racemic), the EC50 entry in experiment [1] is on record as “Not Active”.

Consider `CC(C)(C)c1ccc(C2CC(c3c(-c4ccccc4)c4cc(Cl)ccc4[nH]c3=O)=NN2C(=O)CCC(=O)O)cc1` (racemic), for which the EC50 result in experiment [1] is listed as “Not Active”.

As to `O=C(O)CCC(=O)N1N=C(c2c(-c3ccccc3)c3ccccc3[nH]c2=O)CC1c1ccc(C(F)(F)F)cc1` (racemic), the EC50 entry in experiment [1] is “Not Active”.
